Source: PubChem
A selection: hits, their analogues and other compounds. The true share with any hit is near 2.7%.
HNF4A DNA FP: change in binding of human HNF4 alpha to DNA; HNF4a-FITC DNA binding, fluorescence polarization, 1 h; P41235; 360,000 compounds, 0.3% hits; AID 1224865; activity change, % at 10 µM; in the data active = activity change above about 30%, passing the limit was not always enough
PP1 inh: counter-screen for PP5 inhibitors: inhibitors of human PP1-alpha. P62136. purified PP1alpha, OMFP fluorescence. inhibition, % at 6.7 µM. 320,000 compounds, 0.9% hits;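 active = inhibition above the mean inhibition of all tested compounds plus 3 SD, computed separately for each screening campaign, cut at about 15% in these data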
CSN inh: blocks human CSN-mediated cullin deneddylation; Q92905; Purified CSN, SCF-Nedd8-OG deneddylation, fluorescence polarization; inhibition, % at 12.5 µM; 360,000 compounds, 0.38% hits; AID 651999;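 active = pattern-corrected inhibition above about 35%, with an unprinted fluorescence ratio check between 0.5 and 1.5, limit read from the data, passing the limit was not always enough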
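Assay system: HEK293T-derived human Csn5 enzyme; quantity: 0.24 nM enzyme; medium: Tris/NaCl/DTT buffer, pH 7.5; also added: substrate SCFSkp2-Nedd8OG, 10 nM; doses: 12.5 µM compound; schedule: 90 min reaction at room temperature; signal: FP; read-out: % inhibition of substrate cleavage by Csn5; benchmarks: substrate-only high control, full reaction low control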
TPT1 inhibitor: inhibitors of Candida albicans tRNA 2'-phosphotransferase TPT1; recombinant caTPT1, FP RNA substrate dephosphorylation; inhibition, % at 5 µM; 300,000 compounds, 0.81% hits; AID 1962;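 active = inhibition above the mean of all tested compounds plus 3 SD, set per screening campaign, cut at about 24% in these data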
NadD block: blocks S. aureus nicotinate mononucleotide adenylyltransferase; 360,000 compounds, 0.78% hits; purified NadD enzyme, colorimetric absorbance read-out; inhibition, % at 20 µM; in the data active = inhibition above about 26%
Rpn11 block: Rpn11 (human) deubiquitinase inhibition; human 26S proteasome, Ub4-pepOG fluorescence polarization; 20S core pre-blocked with epoxomicin; O00487; inhibition, % at 20 µM; AID 588493; 360,000 compounds, 0.59% hits;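 active = inhibition at 20 µM, scaled to each plate's controls, above about 33%, limit read from the data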
Rpn11 confirm: confirmation of human proteasome Rpn11 inhibitors. shares compounds with Rpn11 block. purified human 26S proteasome, Ub4-pepOG fluorescence polarization; proteasome pretreated with epoxomicin. inhibition, % at 20 µM. 1,900 compounds, 29% hits. AID 602318
MMP-2 inh: blocks human MMP-2, flagging nonselective RPN11 hits | AID 602330 | shares compounds with Rpn11 block | recombinant MMP-2, FRET peptide cleavage fluorescence | inhibition, % at 20 µM | 1,900 compounds, 4% hits;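 note: human MMP-2 activated beforehand with APMA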
Target sequence (P08253 whole entry, looked up): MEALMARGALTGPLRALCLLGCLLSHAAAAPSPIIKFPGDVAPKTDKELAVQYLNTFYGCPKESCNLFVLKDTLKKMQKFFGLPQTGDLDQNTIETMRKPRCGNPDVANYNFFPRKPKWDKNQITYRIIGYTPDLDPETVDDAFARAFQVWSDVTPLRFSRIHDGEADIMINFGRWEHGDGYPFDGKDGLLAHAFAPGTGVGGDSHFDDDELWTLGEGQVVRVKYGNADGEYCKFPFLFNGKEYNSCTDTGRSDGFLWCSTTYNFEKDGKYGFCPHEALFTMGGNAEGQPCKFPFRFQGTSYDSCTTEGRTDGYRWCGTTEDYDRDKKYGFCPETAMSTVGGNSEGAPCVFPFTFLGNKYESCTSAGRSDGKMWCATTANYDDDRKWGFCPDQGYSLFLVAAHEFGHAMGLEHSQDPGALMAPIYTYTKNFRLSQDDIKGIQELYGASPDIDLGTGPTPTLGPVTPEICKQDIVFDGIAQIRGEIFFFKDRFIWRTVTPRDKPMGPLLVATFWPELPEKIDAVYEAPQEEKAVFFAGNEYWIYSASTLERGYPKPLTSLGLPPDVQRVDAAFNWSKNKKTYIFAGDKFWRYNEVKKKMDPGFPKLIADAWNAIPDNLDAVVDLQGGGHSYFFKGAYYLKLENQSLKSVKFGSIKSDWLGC
Thrombin FP: counter-screen for RPN11 inhibitors: inhibition of bovine thrombin | bovine thrombin cleavage of Ub4-pepOG, fluorescence polarization | shares compounds with Rpn11 block | 1,900 compounds, 13% hits | inhibition, % at 20 µM;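 active = mean inhibition at least 40% at 20 µM, or signal 3 deviations below plate average, so some actives read negative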
Numbers stand for hits; 0 = inactive; - = no result shown; + = active, no number. Cut-off read from the data, not from the text of the source, unless noted: active = inhibition above about 40%; inactive = the rest.

SMILES	HNF4A DNA FP	PP1 inh	CSN inh	TPT1 inhibitor	NadD block	Rpn11 block	Rpn11 confirm	MMP-2 inh	Thrombin FP
C[C@@H](NC(=O)c1ncn2c1c(=O)[nH]c1ccc(Br)cc12)c1ccccc1	0	-	0	-	0	+	0	0	0
Cc1cc2c(=O)n(Cc3ccco3)c(SCC(=O)c3ccc(Cl)s3)nc2s1	0	0	0	0	0	40.3	0	0	0
COCCn1c(C)cc(C(=O)COC(=O)c2ccc(S(=O)(=O)N(C)C)cc2)c1C	0	-	0	-	0	0	-	-	-
O=C1N=c2ccccc2=C1c1sc(Nc2cccc(O)c2)nc1O	0	0	0	0	0	0	-	-	-
CCN(C(=O)CSc1nnc(-c2ccccc2Cl)n1N)c1c(N)n(Cc2ccccc2)c(=O)[nH]c1=O	0	-	0	-	0	0	-	-	-
N#CCC(=O)N/N=C/c1ccccc1Cl	0	0	0	0	0	53	0	0	0
CCn1c(/C=C/c2c[nH]c3ccccc23)nc2ccccc2c1=O	0	0	0	0	0	0	-	-	-
Cc1ccc(-n2c(SCC(=O)NC3CCS(=O)(=O)C3)nc3ccccc3c2=O)c(C)c1 (centres undefined)	0	-	0	-	0	0	-	-	-
O=C(NCCSCc1ccccc1)c1ccc(C2SCC(=O)N2Cc2ccccc2)cc1 (centres undefined)	0	0	0	0	0	56.6	42.7	0	0
Brc1ccccc1C1CC(c2ccccc2)=Nc2ccccc2N1 (centres undefined)	0	0	0	0	0	40.7	0	0	0
CCC(C)NC(=O)C1c2cc(OC)c(OC)cc2C(=O)N(C)C1c1cccs1 (centres undefined)	0	0	0	0	0	158	0	0	0
O=C(Nc1nc2c(s1)CCCC2)c1ccc(Br)o1	0	0	0	0	0	90	0	0	0
CN(C)c1ccc(/C=N/NC(=O)C2COc3ccccc3O2)o1 (centres undefined)	0	0	0	0	0	0	-	-	-
CCOC(=O)/C(C#N)=N/Nc1ccccc1OC	0	0	0	0	0	40	0	0	0
NC1CCCCC1N=Cc1c(O)n(CCc2ccc(F)cc2)c(=O)[nH]c1=O (centres undefined)	0	-	0	-	0	0	-	-	-
[O-][n+]1cccc2c(Br)cc(Br)c(O)c21	0	0	0	0	0	53	0	0	0
Cc1cccc(C)c1NC(=O)NC1(C(=O)N2CCCC2)CCCCC1	0	0	0	0	0	0	-	-	-
COc1ccc(C2CCCN2CC(O)COc2ccccc2C(C)C)cc1 (centres undefined)	0	0	0	0	0	0	-	-	-
CC(=O)c1cccc(NC(=O)C2CC(=O)N(c3cccc(C)c3C)C2)c1 (centres undefined)	0	0	0	0	0	93	0	0	0
CCc1nnc(NC(=O)CCN2C(=O)/C(=C/c3cc(OC)c(OC)c(OC)c3)SC2=S)s1	0	0	0	0	0	48	0	0	42
Cc1cccc(-c2nc(Nc3cccc(O)c3)c3ccccc3n2)c1	0	0	0	0	0	60	0	0	0
CCC(C)Sc1ccc([C@@H]2[C@H]3C(=O)N(CC)C(=O)[C@H]3[C@]3(C(=O)OC)CCCCN23)cc1 (some centres undefined)	0	0	0	0	0	50	105	0	69
CCCCCCCCCCCCCCCC(O)C[N+](C)(C)CCO (centres undefined)	0	-	0	-	0	62	77	0	0
COc1ccc(-c2nn(-c3ccccc3)cc2C2CC(c3cccs3)=NN2C(=O)CCC(=O)O)cc1 (centres undefined)	0	0	0	0	0	0	-	-	-
CC(C)(C)Nc1cccccc1=O	0	0	0	0	0	103	0	0	0
SMILES	HNF4A DNA FP	PP1 inh	CSN inh	TPT1 inhibitor	NadD block	Rpn11 block	Rpn11 confirm	MMP-2 inh	Thrombin FP
C/C(=N\NC(=O)C(=O)Nc1ccc(C)cc1)c1ccncc1	0	0	0	0	0	0	-	-	-
CC1(C(=O)NS(C)(=O)=O)CCN1C(=O)Cc1ccc(-c2ccccc2)cc1 (centres undefined)	0	-	0	-	0	0	-	-	-
CCOC(=O)C1=C(C)Nc2sc(C(=O)c3ccc(F)cc3)c(N)c2C1c1ccc(C(=O)OC)cc1 (centres undefined)	0	0	0	0	0	38	0	0	0
CN1CCN(c2ccccc2NC(=O)c2ccc(-c3cccc([N+](=O)[O-])c3)o2)CC1	0	0	0	0	0	0	-	-	-
Clc1ccc(OCCSCc2nc3ccccc3[nH]2)cc1	0	0	0	0	0	44	0	0	0
Cc1ccc2nc(SCC(=O)c3cc(C)n(C)c3C)[nH]c2c1	0	0	0	0	0	0	-	-	-
O=c1[nH]nc(Cc2ncc(C(F)(F)F)cc2Cl)c2ccccc12	0	0	0	0	0	0	-	-	-
COc1ccc(/C=c2\sc3nc(-c4ccccc4)c(-c4ccccc4)n3c2=O)cc1OC	0	0	0	0	0	140	0	0	0
COc1ccc(-n2c(N)c(C(=O)Nc3c(C)n(C)n(-c4ccccc4)c3=O)c3nc4ccccc4nc32)cc1	0	0	0	0	0	88	0	0	0
O=C(c1cccs1)N1CCN(C(=O)c2cccs2)C1=S	0	-	0	-	0	0	-	-	-
Cn1cnnc1SCC(=O)Nc1sc2c(c1C(N)=O)CCC2	0	0	50	0	0	41	0	0	0
CCOc1nc(N=C(N)N)nc2c(C)cccc12	0	0	0	0	0	84	0	0	0
COc1cccc(-c2nn(C)c3sc(C(=O)NCCCN(C)Cc4ccccc4)cc23)c1	0	0	0	0	0	87.7	0	0	0
O=C1c2ccccc2C(O)(c2ccccc2)N1CCc1ccccc1 (centres undefined)	0	0	0	0	0	0	-	-	-
CCc1ccc(/C=C2/SC(=S)N(CCC(=O)Nc3ccc(C(=O)O)cc3)C2=O)cc1	0	0	0	0	40	114	43	0	0
COc1ccc(CCNC(=S)c2ccccc2)cc1OC	0	0	0	0	0	0	-	-	-
Cc1cccnc1NC(=O)c1cccc(NC(=O)CC2SC(N3CCCCC3)=NC2=O)c1 (centres undefined)	0	0	0	-	0	0	-	-	-
c1coc(-c2nnc(SCc3nc4ccccc4[nH]3)o2)c1	0	0	0	0	0	45.9	0	0	0
CCCCn1c(N)c(N(CC(C)C)C(=O)C2CCN(C(=O)c3ccc(F)cc3)CC2)c(=O)[nH]c1=O	0	0	0	0	0	0	-	-	-
CCOC(=O)C1=CCN(S(=O)(=O)c2ccccc2Br)C1c1ccc(C)cc1 (centres undefined)	0	-	0	-	0	0	-	-	-
COc1ccccc1C(=O)Nc1nnc(SCC(=O)Nc2ccc3c(c2)oc2ccccc23)s1	0	0	0	0	0	63	0	0	0
N=c1oc2ccccc2cc1C(=O)Nc1ccc(F)cc1	0	-	0	-	0	0	-	-	-
